Laboratory results reported in ChEMBL document CHEMBL2424586, “Polyoxygenated cinnamoylcoumarins as conformationally constrained analogs of cytotoxic diarylpentanoids: synthesis and biological activity” (Eur J Med Chem, 2013).

What was measured:
[1] = test system: Radical scavenging activity; experiment: Antioxidant activity assessed as DPPH free radical scavenging activity after 30 mins; format: functional
[2] = test system: MOLT-4; experiment: Cytotoxicity against human MOLT4 cells after 72 hrs by MTT assay; format: functional, cell-based; settings: MOLT-4, 72 h
How it was run: (§1)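 MCF-7 grown as monolayer, K562 and MOLT-4 in suspension; seeded at 30,000, 40,000 and 40,000 cells/ml respectively and incubated overnight at 37 °C. Compounds dissolved in DMSO, diluted in medium, final DMSO ≤0.5%; cisplatin as reference.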

[3] = test system: MCF7; experiment: Cytotoxicity against human MCF7 cells after 72 hrs by MTT assay; format: functional, cell-based; settings: MCF7, 72 h; how it was run: as §1
[4] = Antioxidant activity assessed as ferric ion reducing ability after 20 mins by FRAP assay; format: functional
How it was run: (§2)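 FRAP reagent: acetate buffer (300 mM, pH 3.6), TPTZ (10 mM in 40 mM HCl) and FeCl3 (20 mM) at 10:1:1, diluted to 1/3 with methanol and pre-warmed to 37 °C. Diluted compound added, 20 min at 37 °C, A593. Values read from FeSO4·7H2O calibration curve; quercetin as reference.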

[5] = test system: K562; experiment: Cytotoxicity against human K562 cells after 72 hrs by MTT assay; format: functional, cell-based; settings: K562, 72 h; how it was run: as §1
[6] = Antioxidant activity assessed as ferric ion reducing ability after 20 mins by FRAP assay relative to quercetin; format: functional; how it was run: as §2
[7] = species: Rattus norvegicus; experiment: Reduction of total thiol content in Wistar rat liver mitochondria after 1 hr by DTNB method; format: functional
How it was run: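 Wistar rat liver mitochondria isolated by differential centrifugation (1500 × g, then 10,000 × g, 10 min, 4 °C) and suspended in Tris-HCl 0.05 M/sucrose 0.25 M/KCl/MgCl2/Na2HPO4, pH 7.4. Protein by Bradford. Mitochondria (1 mg/mL) exposed 1 h to compound, then total thiols measured by DTNB at 412 nm against a GSH standard curve; mean ± SD, n = 3.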

SMILES	IC50 [1] [µM]	IC50 [2] [µM]	IC50 [3] [µM]	Activity [4] [mM]	IC50 [5] [µM]	fold change (FC) [6]	Activity [7]
COc1cccc(COc2ccc3cc(C(=O)/C=C/c4ccc(C)cc4)c(=O)oc3c2)c1	2630	> 50	> 50	6.6	> 50	–	–
COc1cccc(/C=C/C(=O)c2cc3cc(OCc4ccccc4)ccc3oc2=O)c1OC	1270	23.6	21.3	4.4	48.9	–	–
O=C(/C=C/c1ccc2c(c1)OCO2)c1cc2cc(OCc3ccccc3)ccc2oc1=O	570	> 50	> 50	12.6	> 50	–	–
COC(=O)c1ccc(/C=C/C(=O)c2cc3ccc(O)cc3oc2=O)cc1	–	3.7	5.5	–	4.4	–	–
COc1cccc(COc2ccc3cc(C(=O)/C=C/c4ccccc4)c(=O)oc3c2)c1	890	> 100	33.7	10.4	> 100	–	–
COc1cccc(/C=C/C(=O)c2cc3cc(O)ccc3oc2=O)c1OC	160	6.7	8.8	25.7	17.3	0.3	–
O=C(/C=C/c1ccc2c(c1)OCO2)c1cc2cc(O)ccc2oc1=O	480	2	9.7	15.3	14.6	–	–
COc1cccc(COc2ccc3cc(C(=O)/C=C/c4c(Cl)cccc4Cl)c(=O)oc3c2)c1	940	12.5	10.1	5.3	15.6	–	–
COc1cccc(COc2ccc3cc(C(=O)/C=C/c4ccc5c(c4)OCO5)c(=O)oc3c2)c1	460	> 100	> 100	7.5	22.8	–	–
COc1cccc(COc2ccc3cc(C(=O)/C=C/c4cc(OC)ccc4OC)c(=O)oc3c2)c1	750	13.8	> 100	9.5	35.1	–	–
O=c1c(O)c(-c2ccc(O)c(O)c2)oc2cc(O)cc(O)c12 [QUERCETIN]	8.12	–	–	87.1	–	–	–
COc1cccc(COc2ccc3cc(C(=O)/C=C/c4cccc(OC)c4OC)c(=O)oc3c2)c1	720	22.8	35.1	7.6	45.5	–	–
COc1ccc(/C=C/C(=O)c2cc3ccc(OCc4cccc(OC)c4)cc3oc2=O)cc1	930	> 100	> 100	14.3	> 100	–	–
COc1cc(/C=C/C(=O)c2cc3cc(OCc4ccccc4)ccc3oc2=O)cc(OC)c1OC	1150	10.3	26.5	8.1	66.4	–	–
COc1cc(/C=C/C(=O)c2cc3cc(O)ccc3oc2=O)cc(OC)c1OC	180	3.9	10.9	9.6	8.8	–	–
COC(=O)c1ccc(/C=C/C(=O)c2cc3cc(O)ccc3oc2=O)cc1	–	7.1	1.3	–	15.8	–	–
COc1cc(/C=C/C(=O)c2cc3ccc(O)cc3oc2=O)cc(OC)c1OC	190	3.8	8.8	8.7	7.3	–	Dose-dependent effect
O=C(/C=C/c1ccc2c(c1)OCO2)c1cc2ccc(O)cc2oc1=O	540	26.2	38.9	13.7	31.7	–	–
COc1cccc(COc2ccc3cc(C(=O)/C=C/c4ccc(Cl)cc4Cl)c(=O)oc3c2)c1	480	–	–	7.1	–	–	–
COc1cccc(/C=C/C(=O)c2cc3ccc(O)cc3oc2=O)c1OC	150	7	16.6	25.2	14.6	0.3	Dose-dependent effect
